Measured values reported in ChEMBL document CHEMBL1806394, “Synthesis, in vitro evaluation and molecular docking studies of new triazole derivatives as antifungal agents” (2011).
Values after ≈ are worked out from the molar mass of the structure shown.

Tests used:
Assay type in all cases: functional
Candida albicans [1] = test: Antifungal activity against Candida albicans Y0109 by micro-broth dilution method
Procedure, shortened: (§1)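 MIC80 determined by broth microdilution following NCCLS methods. C. albicans SC5314 and Y0109 and C. neoformans BLS108 served as quality-control strains and were included in every assay. Fluconazole, itraconazole, voriconazole and amphotericin B were run as positive controls.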

Kluyveromyces marxianus = test: Antifungal activity against Candida kefyr by micro-broth dilution method
Candida albicans [2] = test: Antifungal activity against Candida albicans SC5314 by micro-broth dilution method; procedure, shortened: as §1
Trichophyton rubrum = test: Antifungal activity against Trichophyton rubrum by micro-broth dilution method; procedure, shortened: as §1
Candida tropicalis = test: Antifungal activity against Candida tropicalis by micro-broth dilution method; procedure, shortened: as §1
Aspergillus fumigatus = test: Antifungal activity against Aspergillus fumigatus by micro-broth dilution method; procedure, shortened: as §1
Cryptococcus neoformans = test: Antifungal activity against Cryptococcus neoformans BLS108 by micro-broth dilution method; procedure, shortened: as §1
Candida parapsilosis = test: Antifungal activity against Candida parapsilosis by micro-broth dilution method; conditions: Lodderomyces parapsilosis; procedure, shortened: as §1

SMILES | MIC80 (Candida albicans [1]) | MIC80 (Kluyveromyces marxianus) | MIC80 (Candida albicans [2]) | MIC80 (Trichophyton rubrum) | MIC80 (Candida tropicalis) | MIC80 (Aspergillus fumigatus) | MIC80 (Cryptococcus neoformans) | MIC80 (Candida parapsilosis)
CCCCCc1ccc(C(=O)Nc2ccc(-n3cnn(CC(O)(Cn4cncn4)c4ccc(F)cc4F)c3=O)cc2)cc1 (single isomer, unassigned) | > 64 mg/L | > 64 mg/L | 4 mg/L (≈ 6.81 µM) | > 64 mg/L | > 64 mg/L | > 64 mg/L | > 64 mg/L | > 64 mg/L
COc1cccc(C(=O)Nc2ccc(-n3cnn(CC(O)(Cn4cncn4)c4ccc(F)cc4F)c3=O)cc2)c1 (single isomer, unassigned) | 0.0625 mg/L (≈ 0.114 µM) | 16 mg/L (≈ 29.2 µM) | 0.0625 mg/L (≈ 0.114 µM) | > 64 mg/L | 1 mg/L (≈ 1.83 µM) | > 64 mg/L | > 64 mg/L | 0.0625 mg/L (≈ 0.114 µM)
Cc1ccc(C(=O)Nc2ccc(-n3cnn(CC(O)(Cn4cncn4)c4ccc(F)cc4F)c3=O)cc2)c(C)c1 (single isomer, unassigned) | 0.0625 mg/L (≈ 0.115 µM) | 64 mg/L (≈ 117 µM) | 0.0625 mg/L (≈ 0.115 µM) | > 64 mg/L | 1 mg/L (≈ 1.83 µM) | > 64 mg/L | > 64 mg/L | 0.0625 mg/L (≈ 0.115 µM)
CC(C)c1ccc(C(=O)Nc2ccc(-n3cnn(CC(O)(Cn4cncn4)c4ccc(F)cc4F)c3=O)cc2)cc1 (single isomer, unassigned) | 4 mg/L (≈ 7.15 µM) | > 64 mg/L | 4 mg/L (≈ 7.15 µM) | > 64 mg/L | 4 mg/L (≈ 7.15 µM) | > 64 mg/L | > 64 mg/L | 4 mg/L (≈ 7.15 µM)
O=C(Nc1ccc(-n2cnn(CC(O)(Cn3cncn3)c3ccc(F)cc3F)c2=O)cc1)c1cccc(Br)c1 (single isomer, unassigned) | 16 mg/L (≈ 26.8 µM) | 64 mg/L (≈ 107 µM) | 4 mg/L (≈ 6.71 µM) | > 64 mg/L | 16 mg/L (≈ 26.8 µM) | > 64 mg/L | > 64 mg/L | 16 mg/L (≈ 26.8 µM)
C[C@@H](c1ncncc1F)[C@](O)(Cn1cncn1)c1ccc(F)cc1F [VORICONAZOLE] | 0.0039 mg/L (≈ 0.0112 µM) | 0.0039 mg/L (≈ 0.0112 µM) | 0.0039 mg/L (≈ 0.0112 µM) | 0.0156 mg/L (≈ 0.0447 µM) | 0.0039 mg/L (≈ 0.0112 µM) | 0.0039 mg/L (≈ 0.0112 µM) | 0.0039 mg/L (≈ 0.0112 µM) | 0.0039 mg/L (≈ 0.0112 µM)

Now from value to compound:

MIC80 (Candida albicans [1]) | MIC80 (Kluyveromyces marxianus) | MIC80 (Candida albicans [2]) | MIC80 (Trichophyton rubrum) | MIC80 (Candida tropicalis) | MIC80 (Aspergillus fumigatus) | MIC80 (Cryptococcus neoformans) | MIC80 (Candida parapsilosis) | SMILES
> 64 mg/L | > 64 mg/L | 4 mg/L (≈ 6.97 µM) | > 64 mg/L | > 64 mg/L | > 64 mg/L | > 64 mg/L | > 64 mg/L | COc1ccc(/C=C/C(=O)Nc2ccc(-n3cnn(CC(O)(Cn4cncn4)c4ccc(F)cc4F)c3=O)cc2)cc1 (single isomer, unassigned)
16 mg/L (≈ 27.7 µM) | > 64 mg/L | 4 mg/L (≈ 6.92 µM) | > 64 mg/L | > 64 mg/L | > 64 mg/L | > 64 mg/L | > 64 mg/L | O=C(/C=C/c1ccc(Cl)cc1)Nc1ccc(-n2cnn(CC(O)(Cn3cncn3)c3ccc(F)cc3F)c2=O)cc1 (single isomer, unassigned)
16 mg/L (≈ 26.5 µM) | > 64 mg/L | 1 mg/L (≈ 1.66 µM) | > 64 mg/L | > 64 mg/L | > 64 mg/L | > 64 mg/L | 1 mg/L (≈ 1.66 µM) | COc1ccc(OC)c(/C=C/C(=O)Nc2ccc(-n3cnn(CC(O)(Cn4cncn4)c4ccc(F)cc4F)c3=O)cc2)c1 (single isomer, unassigned)
